One data set deals with CYP. In words: CYP inhibition profile. The format is in vitro ADME.
The target of a further data set is T1, GlyT1 (Homo sapiens, UniProt P48067).
T1 sequence (P48067 1-706): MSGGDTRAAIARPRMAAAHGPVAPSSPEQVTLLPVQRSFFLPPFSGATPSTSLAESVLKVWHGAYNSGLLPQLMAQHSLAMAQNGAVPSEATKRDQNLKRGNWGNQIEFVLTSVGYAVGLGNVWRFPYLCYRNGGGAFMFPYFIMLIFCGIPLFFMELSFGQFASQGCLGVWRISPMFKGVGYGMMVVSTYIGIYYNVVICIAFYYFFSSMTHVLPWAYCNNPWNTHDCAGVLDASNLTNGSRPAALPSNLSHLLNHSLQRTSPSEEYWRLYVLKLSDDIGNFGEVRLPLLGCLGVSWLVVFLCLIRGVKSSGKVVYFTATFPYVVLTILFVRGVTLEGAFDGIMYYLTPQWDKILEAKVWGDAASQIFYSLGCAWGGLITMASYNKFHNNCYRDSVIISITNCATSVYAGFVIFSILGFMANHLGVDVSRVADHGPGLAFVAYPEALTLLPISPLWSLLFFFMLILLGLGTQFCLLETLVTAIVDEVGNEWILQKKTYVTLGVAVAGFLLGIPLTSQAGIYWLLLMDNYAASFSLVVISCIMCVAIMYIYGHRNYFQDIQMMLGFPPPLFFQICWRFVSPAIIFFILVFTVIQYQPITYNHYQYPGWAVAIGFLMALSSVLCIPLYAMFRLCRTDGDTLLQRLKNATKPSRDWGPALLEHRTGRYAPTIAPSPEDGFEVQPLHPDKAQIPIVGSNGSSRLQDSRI
As to the kind of experiment: Enzyme kinetics of [14C]-glycine transport. The format is biochemical. The conditions noted are these: [14C]-glycine transport kinetics; 120 nM 12b in Fig. 3. In a few lines: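 Saturation curves of [14C]-glycine transport were run with either vehicle or 120 nM test compound. Inhibition mode relative to glycine was assessed from an Eadie-Hoffstee plot of the transport data.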

SMILES strings stand for the structures.

We go through 3 compounds from article PMC3951244 (Bioorganic & medicinal chemistry letters, 2014).

By IC50 is commonly meant the midpoint of a concentration-inhibition curve. A lower IC50 goes with greater potency in that assay. In the data set on CYP, `Cn1cnc(S(=O)(=O)N2CC3CCC(NC(=O)c4ccc(Cl)cc4Cl)C3C2)c1` (stereo not drawn) [Compound 12a] showed an IC50 greater than 10 µM.

Turning to `Cn1cnc(S(=O)(=O)N2CC3CCC(NC(=O)c4ccccc4C(F)(F)F)C3C2)c1` (stereo not drawn) [Compound 12b], the “Mechanism of GlyT1 inhibition with respect to glycine” value on GlyT1 is listed as “competitively inhibits”.

`Cn1cnc(S(=O)(=O)N2CC(C(NC(=O)c3ccc(Cl)cc3Cl)c3ccccn3)C2)c1` (stereo not drawn) [Compound 27c]: the IC50 in the data set with CYP is greater than 10 µM.
